Measurements pooled from the literature.
Compare with care: the assays were run in different laboratories.
Target: Misshapen-like kinase 1 (MINK1, Homo sapiens, UniProt Q8N4C8)

| SMILES | test | conditions | endpoint | value |
| --- | --- | --- | --- | --- |
| O=C(N1CCS(=O)(=O)CC1)N1C[C@H](c2ccc(OC(F)(F)F)cc2)C[C@H](c2nc(C3CC3)no2)C1 | cell-free assay, competition with immobilised ligand | 1 µM | remaining binding | 99% |
| CC(C)(C)c1nc(-c2cccc(NS(=O)(=O)c3c(F)cccc3F)c2F)c(-c2ccnc(N)n2)s1 | enzyme activity, inhibitor, radiometric | 1 µM | remaining activity | 100% |
| COc1cc(Cl)c(C(=O)N[C@@H](CN[C@H]2CC[C@@H](N)CC2)Cc2ccc(C#N)cc2)cc1-c1ccc(CN[C@H](C)c2ccc(C)cc2)o1 | enzyme activity, inhibitor | 1 µM | remaining activity | 94% |
| CCN(CC)CCNC(=O)c1c(C)[nH]c(/C=C2\C(=O)Nc3ccc(F)cc32)c1C | enzyme activity, inhibitor | 10 µM | inhibition | 94% |
| Nc1ncnc2occ(-c3ccc(NC(=O)Nc4cc(C(F)(F)F)ccc4F)cc3)c12 | cell-free assay, inhibitor | 20 µM | remaining signal | 1.5% |
| Cc1sc(C(=O)NC2COC2)cc1-n1cc(NC(=O)Nc2c(F)cccc2Cl)cn1 | enzyme activity, inhibitor | 10 µM | remaining activity | 102% |
| CNC(=O)c1cc(Oc2ccc(NC(=O)Nc3ccc(Cl)c(C(F)(F)F)c3)cc2)ccn1 | enzyme activity, inhibitor | 0.3 µM | inhibition | 14% |
| CN(C)C1CCN(CC#Cc2nn(C3CCCC3)c3nc(NCc4ccccc4)ncc23)C1 (stereo not shown) | enzyme activity, inhibitor, FRET | 1 µM | inhibition | 17% |
| CC/C(=N\NC(=O)NCc1cccc(O)c1)c1ccc(O)c(C)c1O | enzyme activity, inhibitor | 0.1 µM | inhibition | -1% |
| Cc1nc(C2CCN(C(=O)c3ccc(OC(F)(F)F)cc3N)CC2)c2ncc(N3CCN(C)CC3)cc2n1 | cell-free assay, competition with immobilised ligand | 1 µM | remaining binding | 93% |
| COc1cc2ncnc(Nc3ccc(Oc4ccccc4)c(C)c3C)c2cc1OC | enzyme activity, inhibitor | 1 µM | inhibition | -1% |
| Cc1ccc(NC(=O)c2ccc(C)c(C(F)(F)F)c2)cc1C#Cc1nn(C2CCC(O)CC2)c2ncnc(N)c12 (stereo not shown) | cell-free assay | 10 µM | remaining signal | 25% |
| Cc1ccc(Nc2nccc(N(C)c3ccc4c(C)n(C)nc4c3)n2)cc1S(N)(=O)=O | enzyme activity, inhibitor | 0.3 µM | inhibition | 23% |
| COc1cc(-c2cn(C3CCc4c(F)cccc4N(CC(F)(F)F)C3=O)nn2)ccc1-n1cnc(C)c1 (stereo not shown) | cell-free assay, competition with immobilised ligand | 1 µM | remaining binding | 84% |
| O=C(Nc1cnn(-c2csc(C(=O)NC3COC3)c2)c1)Nc1ccccc1Cl | enzyme activity, inhibitor | 5 µM | remaining activity | 79.4% |
| C[C@@H]1CN(c2cc(-c3n[nH]c4ccc(OC5(C)CC5)cc34)ncn2)C[C@H](C)O1 | cell-free assay, competition with immobilised ligand | 0.1 µM | remaining binding | 84% |

| SMILES | test | conditions | endpoint | value |
| --- | --- | --- | --- | --- |
| O=C1NC(=O)c2cc(Nc3ccc(F)cc3)c(Nc3ccc(F)cc3)cc21 | cell-free assay | 0.5 µM | remaining signal | 99% |
| COc1cc(-c2cc(-c3ccc(N4CCNCC4)cc3)cnc2N)cc(OC)c1OC | enzyme activity, inhibitor | 1 µM | inhibition | 89% |
| Cc1noc([C@H]2C[C@@H](c3ccc(C(F)(F)F)cc3)CN(C(=O)N3CCS(=O)(=O)C3)C2)n1 | cell-free assay, competition with immobilised ligand | 1 µM | remaining binding | 100% |
| Cn1c(=O)n(-c2ccc(C(C)(C)C#N)cc2)c2c3cc(-c4cnc5ccccc5c4)ccc3ncc21 | enzyme activity, inhibitor | 10 µM | remaining activity | 75% |
| N#CCCc1ccc2c(c1)-c1[nH]c3ccc([N+](=O)[O-])cc3c1CC(=O)N2 | cell-free assay | 0.5 µM | remaining signal | 29.9% |
| CC(C)(O)[C@H]1CC[C@H](Nc2ccc3ncc(-c4cccc(C(F)(F)F)c4)n3n2)CC1 | enzyme activity, inhibitor | 1 µM | remaining activity | 97% |
| FC(F)(F)Oc1cccc(-c2cnc3ccc(-c4ccncc4)nn23)c1 | enzyme activity, inhibitor, radiometric | 5 µM | activity vs control | 63% |
| NS(=O)(=O)c1cc(NC(=O)Cc2ccccc2)ccc1Oc1cccc(Cl)c1 | cell-free assay, competition with immobilised ligand | 1 µM | remaining binding | 90% |
| COc1cc(/C=C/C(=O)CC(=O)/C=C/c2ccc(O)c(OC)c2)ccc1O | enzyme activity, inhibitor | 1 µM | activity vs control | 78% |
| COc1cc(Nc2cnc(C#N)c(O[C@H](C)CN(C)C)n2)ncc1-c1cnn(C)c1 | enzyme activity, inhibitor, radiometric | 1 µM | remaining activity | 90% |
| N#CC1(c2ccccn2)CCN(Cc2cc(C(=O)N3CCCC3)c(=O)n3ccccc23)CC1 | cell-free assay, competition with immobilised ligand | 1 µM | remaining binding | 89% |
| C=CC(=O)Nc1cc(Nc2nccc(Nc3cc(Cl)c(F)cc3C(C)(C)O)n2)c(OC)cc1N1CC[C@@H](N(C)C)C1 | enzyme activity, inhibitor | 1 µM | inhibition | -3% |
| C[C@H](c1ccnc(Nc2nc3ccc(-c4cc(N(C)C)ncn4)cc3[nH]2)c1)N1CCN(C(=O)CC(F)(F)F)CC1 | cell-free assay, competition with immobilised ligand | 0.1 µM | remaining binding | 94% |
| COc1ccc(COc2ccc(Cc3cnc(N)nc3N)cc2OC)cc1 | cell-free assay | 0.5 µM | remaining signal | 86.5% |
| CN1CC(Oc2cnc(C#N)cc2-c2ccn3nc(NC(=O)C4CC4)cc3c2)C1 | enzyme activity, inhibitor | 1 µM | inhibition | 13% |
